LAP4 TOR yeast – yeast TOR pathway LAP4-GFP modulation | S. cerevisiae LAP4-GFP multiplex, flow cytometry GFP, 3 h; median GFP as percent of DMSO wells | GFP response vs DMSO, % at 10 µM | hit rate 0.34% among 320,000 | AID 2023;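 active = GFP response vs DMSO above a set limit, about the screen mean plus 3 SD, cut at about 150% in these data; inconclusive = under 70 cell events counted for the yeast strain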
RPL19A TOR yeast – alters RPL19A-GFP fluorescence in TOR pathway yeast screen | S. cerevisiae RPL19A-GFP strain, flow cytometry, 3 h; hits give low values | percent response vs DMSO, % at 10 µM | hit rate 0.3% among 330,000;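 active = percent response vs DMSO below 50%; inconclusive = fewer than 70 events counted for the yeast strain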;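 also: median channel GFP fluorescence of the barcoded RPL19A-GFP strain; ratio of sample median GFP to plate DMSO average so 100% = DMSO; lower means less RPL19A-GFP as with rapamycin TOR inhibition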
T cell HTS – T cell immune modulators affecting CD8 T cell-vesicle binding | 2C CD8+ T cell-vesicle binding, flow cytometry; hits give low values | response (vesicle binding), % at 7 µM | hit rate 0.068% among 330,000;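 active = response, share of CD8 T cells binding vesicles, and their 90th percentile fluorescence all below set limits, cut at about 80% in these data, passing the limit was not always enough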;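 also: values below 100% mean blocked vesicle binding to the CD8+ T cells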
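System: murine 2C transgenic CD8+ T lymphocytes; also added: QL9-loaded Drosophila micro-vesicles; times: binding 1.5 h at 37 °C; measured by: flow cytometry, PE anti-B7-1 (FL2) versus Alexa647 anti-CD8 (FL8), PFA-fixed; control set: Peptide-free naked vesicles (low) and QL9 vesicles with 0.7% DMSO vehicle (high)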
AGP1 TOR yeast – modulators of TOR pathway AGP1-GFP in S. cerevisiae. S. cerevisiae AGP1-GFP multiplex flow cytometry, 3 h; GFP as percent of DMSO wells. GFP response vs DMSO, % at 10 µM. hit rate 0.02% among 320,000;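 active = GFP response relative to DMSO above a set limit, near screen average plus 3 SD, cut at about 150% in these data; inconclusive = fewer than 70 cells counted for the yeast strain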;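 also: median GFP channel fluorescence of the gated AGP1 strain per well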
MEP2-GFP yeast – yeast TOR pathway MEP2-GFP modulation; AID 2016; GFP response vs DMSO, % at 10 µM; hit rate 0.51% among 330,000; S. cerevisiae MEP2-GFP strain, flow cytometry GFP, 3 h; 100% = DMSO control level;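 active = GFP response versus DMSO above a set limit, roughly screen mean plus 3 SD, cut at about 180% in these data; inconclusive = fewer than 70 cells counted for a yeast strain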;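 also: median GFP fluorescence of the barcode-gated MEP2-GFP cells per well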
CIT2-GFP yeast – modulators of TOR pathway CIT2-GFP in S. cerevisiae; S. cerevisiae CIT2-GFP strain, flow cytometry, 3 h; 100 means same as DMSO wells; GFP response vs DMSO, % at 10 µM; hit rate 0.065% among 320,000; AID 2029;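 active = GFP response relative to DMSO above a set limit, near the screen mean plus 3 SD, cut at about 150% in these data; inconclusive = Fewer than 70 cells measured for a yeast strain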;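 also: ratio of well median GFP fluorescence to mean of DMSO wells on the plate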
* = called active by the depositor; ? = inconclusive; / = no result shown; + = active, no number; [ ] = remark or other dose. Compounds with a hit are over-represented: about 0.96% of the library has one in this group of screens.

SMILES	LAP4 TOR yeast	RPL19A TOR yeast	T cell HTS	AGP1 TOR yeast	MEP2-GFP yeast	CIT2-GFP yeast
O=[N+]([O-])c1ccccc1C1Nc2cccc3cccc(c23)N1	103	63	339	24	476*[may fluoresce violet]	?
C=C(C)C1CC=C(C)/C(=N/NC(=O)CNc2ccc(OCC)cc2)C1 (configuration not stated)	104	59	204	?	207*[may fluoresce violet]	?
Nc1ccc(-c2c3ccc(=O)cc-3oc3cc(O)ccc23)cc1C(=O)O	157*	101	329	113	124	142
CN(C)/C=N/NC(=O)C1Cc2c(ccc3ccccc23)O1 (configuration not stated)	104	98	284	100	94	97
Cc1nn(CC2CC2)c(=O)n1-c1ccccc1	97	96	173	109	101	114
COCCN(C(=O)CSc1nnc(-c2ccccc2OC)o1)c1c(N)n(CC(C)C)c(=O)[nH]c1=O	97	88	239	98	89	84
COC(=O)c1cc(S(=O)(=O)Nc2cccc(C)c2C)cn1C	95	98	650	37	116	62
CCN(CC)CCCNC(=S)N1CCC(c2nc3ccccc3[nH]2)CC1	76	95	217	90	89	96
COc1ccc(C(=O)Nc2ccc(C(=O)N3CCCCC3)cc2)cc1OC	83	50	173	16	355*[may fluoresce violet]	?
Cc1cc2c(cc1S(=O)(=O)NCCc1ccccc1)NC(=O)CO2	81	88	20*	100	79	86
CCCOc1ccccc1-c1nc2c([nH]1)c(=O)[nH]c(=O)n2C	95	65	241	27	186*[may fluoresce violet]	?
CC(=O)Nc1ccc(S(=O)(=O)N2CCN(C)CC2)cc1	86	58	401	15	210*[may fluoresce violet]	?
CC(C)NC(=O)N(C)C[C@H]1Oc2ccc(NS(=O)(=O)c3ccccc3)cc2C(=O)N([C@H](C)CO)C[C@H]1C	/	/	62*	/	/	/
CCCN1CCC(NC(=O)C2CCCCC2C(=O)O)CC1 (configuration not stated)	82	109	0	106	102	103
O=[N+]([O-])/C=C/c1cn(Cc2ccccc2)c2ccccc12	178*	89	227	94	101	93
CCc1noc(C)c1C(=O)N1CCN(S(=O)(=O)c2cccs2)CC1	101	101	280	104	100	104
CCN(CC)CC(=O)NCc1cc(-c2ccc(OC)cc2)no1	98	109	490	115	101	117
COc1cc(C2CC(=O)Nc3n[nH]c(-c4ccccc4)c32)cc(OC)c1OC (configuration not stated)	99	96	132	99	86	92
CC(=O)Oc1c(C)cc(Cl)cc1C(=O)Nc1ccc([N+](=O)[O-])cc1Cl	113	104	401	100	152	153*
C/C(=N\S(=O)(=O)c1ccc(C)cc1)N(C)C	97	98	161	103	102	100
Cc1ccc(/C=C/C(=O)N2CC(C)CC(C)C2)o1 (configuration not stated)	127	/	398	32	275*	112
COc1ccc2nc(/C=N/NC(=O)CCNC(=O)OC(C)(C)C)ccc2c1	106	104	584	108	105	101
O=S(=O)(c1ccc2ccccc2c1)N1CCN(c2ccc(O)cc2)CC1	106	96	145	106	101	92
Cc1ccc(CNC(=O)c2cc3c(=O)n4ccccc4nc3n(CC3CCCO3)c2=N)cc1 (configuration not stated)	95	61	375	19	221*[may fluoresce violet]	?
COc1ccc(C(C)=O)cc1COC(=O)c1ccc2c(c1)OCCO2	103	103	266	108	105	107
SMILES	LAP4 TOR yeast	RPL19A TOR yeast	T cell HTS	AGP1 TOR yeast	MEP2-GFP yeast	CIT2-GFP yeast
COc1c(OC)c2[nH]c(=O)cc3c4ccccc4n(c1=O)c23	100	18*[may fluoresce violet]	257	?	365*[may fluoresce violet]	?
CCN(c1ccccc1)S(=O)(=O)c1nnc(NC(=O)C(C)C)s1	60	22*[may fluoresce violet]	492	?	338*[may fluoresce violet]	?
COc1ccc(CNC(=O)[C@@H]2CCCN2C(=O)[C@@H]2Cc3ccccc3CN2C(=O)OC(C)(C)C)cc1	?	?	140	?	?	116
COc1ccc(Cc2nnc(NC(C)=O)s2)cc1	92	98	309	96	97	98
Cc1ccc(-n2ncc3c2CCCC3NC(=O)CSc2ccccn2)cc1C (configuration not stated)	109	101	376	99	104	90
CCOc1ccccc1N1CN(C2CCCCC2)CNC1=S	110	93	313	101	100	86
O=C(CSc1nc2ccsc2c(=O)n1CC1CCC(C(=O)O)CC1)c1ccc(F)cc1 (configuration not stated)	224*	74	425	215*	880*	259*
O=C1/C(=C\c2cccs2)SC(=S)N1C1CCS(=O)(=O)C1 (configuration not stated)	?	13*[may fluoresce violet]	694	?	?	?
COc1cccc(NC(=O)CN(C)C(=O)c2cc(-c3ccccc3)nn2-c2ccccc2)c1	89	98	123	100	109	115
COC(=O)c1ccc(COc2ccc(-c3nnn(CC(=O)NC(C)(C)C)n3)cc2)cc1	96	103	0	100	103	97
COc1ccc(/C=N/OCC(=O)NCC(C)C)c(OC)c1	95	96	337	101	102	105
O=C(NCc1ccc(Cl)cc1)c1ccc(CNc2c(N3CCCC3)c(=O)c2=O)cc1	97	94	0.0*	102	96	102
COc1ccccc1C(=O)n1nc(-c2ccco2)nc1SC	118	104	28*	95	93	106
COC(=O)c1cccc(-n2c(CCC(=O)O)ccc2-c2cccs2)c1	157*	95	235	99	95	84
COc1cccc(CN2CCN(S(=O)(=O)c3ccc(Cl)s3)CC2)c1	91	104	0.0*	93	100	91
COc1cccc(NC(=O)/C=C/c2ccc([N+](=O)[O-])cc2)c1	113	70	290	21	193*	105
N#Cc1cncc(-c2ccc3c(c2)OCCOCCOCCOCCOCCO3)n1	102	25*[may fluoresce violet]	218	?	233*[may fluoresce violet]	?
Cc1nc(-c2cccc(S(=O)(=O)N3CCCC(C)C3)c2)cs1 (configuration not stated)	98	95	247	82	101	102
Cc1[nH]c2ccccc2c1CN1CCC(CO)(Cc2ccccc2)CC1	68	42*[may fluoresce violet]	469	14	133	?
